Results on six molecules are retold here after ChEMBL document CHEMBL1141070, “Synthesis and biological activity of flurbiprofen analogues as selective inhibitors of beta-amyloid(1)(-)(42) secretion” (J Med Chem, 2005).

Series [1] deals with T1, Amyloid-beta precursor protein (Homo sapiens, UniProt P05067). Description: Inhibitory concentration against beta-amyloid-42 (Abeta42) secretion was evaluated in human neuroglioma cells (H4-APP695NL). In kind it is functional, cell-based. In outline: (§1)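 H4-APP695NL human neuroglioma cells (APP695 Swedish K595N/M596L) seeded at 2 × 10^5/well and grown 24 h to confluence. Increasing compound concentrations added overnight; DMSO 1% as vehicle. Supernatant Aβ42 or Aβ40 measured by electrochemiluminescence immunoassay: biotinylated 4G8 plus C-terminus-specific rabbit antibodies, captured on streptavidin beads.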
Target sequence in this assay (P05067 18-770 limits assumed): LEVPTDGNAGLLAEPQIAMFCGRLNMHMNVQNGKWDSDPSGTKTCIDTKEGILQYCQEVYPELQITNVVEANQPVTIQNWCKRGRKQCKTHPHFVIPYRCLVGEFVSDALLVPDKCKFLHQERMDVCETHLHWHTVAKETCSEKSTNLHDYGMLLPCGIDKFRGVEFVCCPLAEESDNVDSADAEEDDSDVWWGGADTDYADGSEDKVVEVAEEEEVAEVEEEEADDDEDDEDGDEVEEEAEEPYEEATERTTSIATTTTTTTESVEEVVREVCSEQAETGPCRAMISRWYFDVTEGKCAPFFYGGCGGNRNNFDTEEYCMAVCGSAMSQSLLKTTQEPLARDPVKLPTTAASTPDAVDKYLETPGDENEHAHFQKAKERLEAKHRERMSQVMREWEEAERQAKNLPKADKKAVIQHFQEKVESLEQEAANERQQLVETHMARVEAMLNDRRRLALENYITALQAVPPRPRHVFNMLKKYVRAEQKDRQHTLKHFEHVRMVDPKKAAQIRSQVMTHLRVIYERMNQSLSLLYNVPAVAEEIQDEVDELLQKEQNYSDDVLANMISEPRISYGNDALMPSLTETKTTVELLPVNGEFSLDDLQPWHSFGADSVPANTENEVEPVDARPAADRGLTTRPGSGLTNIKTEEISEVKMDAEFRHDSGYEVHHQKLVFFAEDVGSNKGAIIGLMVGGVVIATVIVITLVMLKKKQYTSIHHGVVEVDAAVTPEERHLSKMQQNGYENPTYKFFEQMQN

Series [2] in a line: Intestinal drug absorption was estimated in vitro using human colon adenocarcinoma (Caco-2) cell monolayers; Range is 10-50 nm/s. The class given is ADME. The gist of the method:
(§2)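 Caco-2 monolayers on polycarbonate Transwell inserts, 2 h at 37 °C. Apical and basolateral solutions analysed by LC-MS/MS (SRM). Papp = Cb·Vb/(C0·A·t).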

The target of series [3] is T1, Amyloid-beta precursor protein. Nature of the series: Concentration required to inhibit A beta 40 peptide. The gist of the method:
as §1
Target sequence in this assay (P05067 whole entry): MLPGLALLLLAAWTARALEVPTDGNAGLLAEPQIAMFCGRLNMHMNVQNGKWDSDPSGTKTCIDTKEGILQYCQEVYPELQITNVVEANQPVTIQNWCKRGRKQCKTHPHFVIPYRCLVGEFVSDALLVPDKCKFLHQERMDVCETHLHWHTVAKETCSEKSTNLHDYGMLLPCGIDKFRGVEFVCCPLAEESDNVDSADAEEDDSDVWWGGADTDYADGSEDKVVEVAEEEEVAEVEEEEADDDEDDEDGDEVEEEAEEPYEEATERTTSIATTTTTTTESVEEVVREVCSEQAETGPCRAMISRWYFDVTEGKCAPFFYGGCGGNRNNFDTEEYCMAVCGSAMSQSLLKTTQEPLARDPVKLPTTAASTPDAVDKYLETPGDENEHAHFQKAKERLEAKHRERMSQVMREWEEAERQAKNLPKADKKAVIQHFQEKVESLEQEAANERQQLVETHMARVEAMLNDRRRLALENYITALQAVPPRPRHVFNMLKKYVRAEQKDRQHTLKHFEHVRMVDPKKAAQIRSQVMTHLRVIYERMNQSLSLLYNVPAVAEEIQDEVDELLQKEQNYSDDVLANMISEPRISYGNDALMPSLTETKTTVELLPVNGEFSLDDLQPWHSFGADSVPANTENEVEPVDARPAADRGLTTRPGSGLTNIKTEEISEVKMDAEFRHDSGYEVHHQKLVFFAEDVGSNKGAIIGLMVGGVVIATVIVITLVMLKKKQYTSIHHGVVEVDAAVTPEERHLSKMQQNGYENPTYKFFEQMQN

Series [4] concerns the target T2, Prostaglandin G/H synthase 1 (Rattus norvegicus) (UniProt Q63921).
T2 sequence (whole entry): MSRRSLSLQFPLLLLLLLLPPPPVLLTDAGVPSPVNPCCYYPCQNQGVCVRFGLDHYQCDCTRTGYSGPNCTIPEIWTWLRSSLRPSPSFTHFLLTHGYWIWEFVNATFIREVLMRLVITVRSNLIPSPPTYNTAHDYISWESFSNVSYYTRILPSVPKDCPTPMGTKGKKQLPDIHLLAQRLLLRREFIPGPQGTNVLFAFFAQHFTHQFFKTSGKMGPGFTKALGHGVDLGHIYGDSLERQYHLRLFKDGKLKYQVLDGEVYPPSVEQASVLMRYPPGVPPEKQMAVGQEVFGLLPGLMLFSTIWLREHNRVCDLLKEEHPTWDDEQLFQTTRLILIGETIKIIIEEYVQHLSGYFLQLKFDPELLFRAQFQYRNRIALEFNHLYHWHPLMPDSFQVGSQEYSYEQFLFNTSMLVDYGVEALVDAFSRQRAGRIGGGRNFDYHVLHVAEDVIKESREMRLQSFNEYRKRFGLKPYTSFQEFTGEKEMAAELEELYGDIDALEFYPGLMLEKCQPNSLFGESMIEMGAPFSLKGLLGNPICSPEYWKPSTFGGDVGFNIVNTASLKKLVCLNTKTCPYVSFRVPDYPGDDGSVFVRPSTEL
Nature of the series: Percent inhibition against cyclooxygenase-1 at 100 uM in rat blood. The gist of the method: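 Fresh rat whole blood preincubated 1 h at 37 °C with compound (100 μM) or DMSO (0.3% final). Stimulated 30 min with A23187 calcium ionophore; plasma thromboxane B2 measured by radioimmunoassay.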

For a further series, the target named is T3, CYP1A2 (Homo sapiens, UniProt P05177).
T3 sequence (P05177 whole entry): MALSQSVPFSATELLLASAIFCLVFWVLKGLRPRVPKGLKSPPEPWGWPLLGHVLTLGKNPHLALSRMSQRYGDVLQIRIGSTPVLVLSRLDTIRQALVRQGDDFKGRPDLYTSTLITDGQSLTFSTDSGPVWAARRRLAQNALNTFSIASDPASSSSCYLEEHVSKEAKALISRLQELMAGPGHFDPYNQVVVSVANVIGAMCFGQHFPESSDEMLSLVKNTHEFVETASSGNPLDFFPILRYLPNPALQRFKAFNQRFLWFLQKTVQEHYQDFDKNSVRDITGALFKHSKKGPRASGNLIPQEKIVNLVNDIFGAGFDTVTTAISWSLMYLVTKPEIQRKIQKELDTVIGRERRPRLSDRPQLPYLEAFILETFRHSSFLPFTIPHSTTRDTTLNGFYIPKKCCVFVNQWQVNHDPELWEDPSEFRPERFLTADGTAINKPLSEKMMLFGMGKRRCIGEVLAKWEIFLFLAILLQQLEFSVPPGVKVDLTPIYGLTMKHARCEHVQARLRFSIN
Nature of the series: Interaction with human cytochrome P450 isoform 1A2 expressed in baculovirus-insect cells at 100 uM. In kind it is ADME. In outline: (§3)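 Microsomes from baculovirus-insect cells expressing human CYP1A2, 2C9, 2C19, 2D6 or 3A4. Compound serially diluted with an NADPH-regenerating mix (16.3 μM NADP+, 0.83 mM glucose-6-phosphate, 0.83 mM MgCl2, 0.4 U/mL G6PDH). Pre-warmed 10 min at 37 °C, then isoform-specific substrate added in 0.35 M potassium phosphate pH 7.4. Fluorometric read-out; IC50 by nonlinear regression.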

For a further series, the target named is CYP2D6 (Homo sapiens, UniProt P10635). Description: (§4) Interaction with human cytochrome P450 isoform 2D6 expressed in baculovirus-insect cells at 100 uM. The class given is ADME. The gist of the method: as §3
The target in a further series is Cytochrome P450 2D6 (Homo sapiens, UniProt P10635). The series is described as §4. In kind it is ADME. In outline:
as §3

The target in a further series is CYP2C19 (Homo sapiens, UniProt P33261). Description: Interaction with human cytochrome P450 isoform 2C19 expressed in baculovirus-insect cells at 100 uM. The class given is ADME. The gist of the method: as §3
For series [5], the target named is T1, Amyloid-beta precursor protein. As to conditions: at 100 µM.
Target sequence in this assay (P05067 whole entry): as the sequence (P05067 whole entry) above
The nature of series [6]: Concentration ratio in cerebrospinal fluid and plasma. As to conditions: rat.
Series [7] is described as follows: In vivo steady state metabolic clearance of the compound. The settings on record: rat.
A short description of series [8]: Intestinal drug absorption was estimated in vitro using human colon adenocarcinoma (Caco-2) cell monolayers. In kind it is ADME. In outline:
as §2

Series [9] has as its target T4, Cytochrome P450 2C9 (Homo sapiens, UniProt P11712). Nature of the series: Interaction with human cytochrome P450 isoform 2C9 expressed in baculovirus-insect cells at 100 uM. The class given is ADME. The gist of the method:
as §3

Series [10] concerns the target T1, Amyloid-beta precursor protein. Nature of the series: Concentration required to inhibit A beta 40 peptide at 100 uM. In outline:
as §1
Target sequence in this assay (P05067 whole entry): as the sequence (P05067 whole entry) above

The target in another series is Cytochrome P450 2C19 (Homo sapiens, UniProt P33261). Nature of the series: Compound dissolved in DMSO was tested for interaction with baculovirus-insect cells expressing human cytochrome P450 at 100 uM. The class given is ADME. The gist of the method:
as §3

The next series concerns Caco-2. Nature of the series: Permeability in the Caco-2 cell; high absorption. The class given is ADME, cell-based. As to conditions: human. In outline:
as §2
(Passage across Caco-2 layers is used to estimate intestinal permeability.)

In series [11] the target is T4, Cytochrome P450 2C9. Nature of the series: Interaction with human cytochrome P450 isoform 2C9 expressed in baculovirus-insect cells. In kind it is ADME. The gist of the method: as §3
For the next series, the target named is Cytochrome P450 3A4 (Homo sapiens, UniProt P08684). Nature of the series: Interaction with human cytochrome P450 isoform 3A4 expressed in baculovirus-insect cells. The class given is ADME. In outline:
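Supersome microsomes from baculovirus-insect cells expressing human CYP1A2, 2C9, 2C19, 2D6 or 3A4 were used with isoform-specific fluorogenic substrates. Compounds were serially diluted with an NADP⁺/glucose-6-phosphate regenerating system in 0.35 M potassium phosphate, pH 7.4. Plates were prewarmed 10 min at 37 °C, reactions stopped with acetonitrile/Tris, and fluorescence read. IC50 was obtained by nonlinear regression.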

Series [12] has as its target T1, Amyloid-beta precursor protein. Nature of the series: Concentration required to inhibit A beta 40 peptide 100 um.
Target sequence in this assay (P05067 whole entry): as the sequence (P05067 whole entry) above
A short description of series [13]: Concentration ratio in cerebrospinal fluid and plasma; below lower limit of quantitation. As to conditions: rat.

T4 sequence (P11712 whole entry, canonical isoform): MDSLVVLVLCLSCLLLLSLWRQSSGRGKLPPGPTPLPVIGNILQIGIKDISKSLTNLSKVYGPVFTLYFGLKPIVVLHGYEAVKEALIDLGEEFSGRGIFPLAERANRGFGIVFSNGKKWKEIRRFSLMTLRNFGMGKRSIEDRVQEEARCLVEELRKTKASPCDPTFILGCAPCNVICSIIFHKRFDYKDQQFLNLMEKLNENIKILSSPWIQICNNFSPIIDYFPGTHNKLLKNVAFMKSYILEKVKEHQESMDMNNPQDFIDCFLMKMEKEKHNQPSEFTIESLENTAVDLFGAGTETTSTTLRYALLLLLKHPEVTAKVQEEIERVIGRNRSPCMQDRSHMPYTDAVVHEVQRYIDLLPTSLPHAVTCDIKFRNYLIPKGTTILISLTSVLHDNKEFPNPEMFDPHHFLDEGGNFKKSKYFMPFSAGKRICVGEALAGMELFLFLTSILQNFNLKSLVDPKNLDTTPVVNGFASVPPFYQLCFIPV
Chain of Cytochrome P450 2D6 (P10635 whole entry): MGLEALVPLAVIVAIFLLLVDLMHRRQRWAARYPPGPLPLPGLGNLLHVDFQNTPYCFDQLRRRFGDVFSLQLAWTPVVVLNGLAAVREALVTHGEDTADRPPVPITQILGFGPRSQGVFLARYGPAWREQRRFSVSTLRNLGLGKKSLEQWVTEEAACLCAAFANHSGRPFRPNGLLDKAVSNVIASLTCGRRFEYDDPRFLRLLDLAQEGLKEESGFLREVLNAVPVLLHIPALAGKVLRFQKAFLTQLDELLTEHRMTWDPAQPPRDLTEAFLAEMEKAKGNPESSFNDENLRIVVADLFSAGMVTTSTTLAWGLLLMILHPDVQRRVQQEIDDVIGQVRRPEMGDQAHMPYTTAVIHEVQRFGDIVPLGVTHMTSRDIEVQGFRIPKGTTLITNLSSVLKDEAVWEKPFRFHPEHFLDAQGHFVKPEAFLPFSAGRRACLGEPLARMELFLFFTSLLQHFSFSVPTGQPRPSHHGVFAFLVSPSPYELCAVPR
Chain of CYP2D6 (P10635 whole entry, canonical isoform): as the sequence (P10635 whole entry) above
Chain of Cytochrome P450 3A4 (P08684 whole entry, canonical isoform): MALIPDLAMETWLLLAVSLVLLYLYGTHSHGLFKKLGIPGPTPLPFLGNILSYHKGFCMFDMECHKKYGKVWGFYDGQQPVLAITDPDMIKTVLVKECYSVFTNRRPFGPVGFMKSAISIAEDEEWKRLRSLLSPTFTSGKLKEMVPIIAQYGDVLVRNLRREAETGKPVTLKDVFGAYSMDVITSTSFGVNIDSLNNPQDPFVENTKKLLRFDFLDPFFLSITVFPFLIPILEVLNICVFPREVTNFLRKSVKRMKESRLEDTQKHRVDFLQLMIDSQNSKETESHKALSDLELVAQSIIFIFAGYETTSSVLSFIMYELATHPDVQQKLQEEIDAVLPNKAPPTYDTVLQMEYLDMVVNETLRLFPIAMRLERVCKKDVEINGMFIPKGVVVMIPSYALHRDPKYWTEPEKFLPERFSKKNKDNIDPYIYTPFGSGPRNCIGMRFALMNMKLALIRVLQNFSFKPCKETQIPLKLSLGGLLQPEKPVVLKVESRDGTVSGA
Chain of Cytochrome P450 2C19 (P33261 whole entry): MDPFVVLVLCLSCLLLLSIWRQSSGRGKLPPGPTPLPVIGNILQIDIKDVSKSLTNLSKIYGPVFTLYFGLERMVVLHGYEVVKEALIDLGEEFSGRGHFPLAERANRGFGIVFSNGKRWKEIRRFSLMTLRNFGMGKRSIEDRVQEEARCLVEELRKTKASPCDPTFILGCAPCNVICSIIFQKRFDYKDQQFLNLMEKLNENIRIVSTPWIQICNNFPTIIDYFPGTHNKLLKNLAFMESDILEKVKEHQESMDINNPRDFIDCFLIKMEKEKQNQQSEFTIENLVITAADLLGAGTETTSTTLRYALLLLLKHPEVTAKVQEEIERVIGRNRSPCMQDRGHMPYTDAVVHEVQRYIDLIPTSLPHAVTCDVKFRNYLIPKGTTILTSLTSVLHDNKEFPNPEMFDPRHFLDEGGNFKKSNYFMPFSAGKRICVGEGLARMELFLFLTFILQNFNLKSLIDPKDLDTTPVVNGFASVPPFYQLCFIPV
Chain of CYP2C19 (P33261 whole entry, canonical isoform): as the sequence (P33261 whole entry) above

For the molecule `CC(C(=O)O)c1ccc(-c2ccc(C3CCCCC3)cc2)c(F)c1` (stereo not given), the IC50 (usually the concentration that gives 50% inhibition) in [1] stood at 21 µM; in [3] it was 46 µM. The apparent permeability coefficient (Papp) (in general, the rate of passage across a membrane or cell layer, normalised by area and donor concentration) in [2] is 5 ×10⁻⁶ cm/s. The inhibition (usually the relative decrease from the control value, in per cent) was determined as 18% in series [4] and 79% in [5]. Also, the inhibition at 100 µM against CYP1A2, at CYP2D6 and on CYP2C19 was greater than 50% in each case. In addition, the Inhibition (usually the change of the read-out against control, counted positive when it falls) at Cytochrome P450 2D6 was greater than 50%. Also, the Ratio in [6] is on record as 1.5%. For the same molecule, the Clearance in [7] is 174 mL/h.
In series [1], `CC(C(=O)O)c1ccc(-c2csc3ccccc23)c(F)c1` (stereo not given) had an IC50 of 83 µM. Further, in series [8], the apparent permeability (Papp) is greater than 5 ×10⁻⁶ cm/s. In addition, the inhibition in [4] turned out to be 68%; in series [5], 96%. The Activation at Cytochrome P450 2C9 [9] is on record as greater than 50%.
In turn, `COC(=O)C(C)c1ccc(-c2cc(Cl)cc(Cl)c2)c(F)c1` (stereo not given) showed an inhibition in series [10] of 45%.
Regarding `CC(C(=O)O)c1ccc(-c2ccc(C(F)(F)F)cc2)c(F)c1` (stereo not given), the IC50 in series [1] is 129 µM. In addition, the inhibition in series [4] came to 40%; in [5], 60%. Further, the Inhibition entry on Cytochrome P450 2C19 is reported as “No interactions”. Also, the Absoption result in the series with Caco-2 is “High”.
For `CC(C)(C(=O)O)c1ccc(-c2ccc(C3CCCCC3)cc2)c(F)c1`, the IC50 at Cytochrome P450 2C9 [11] is 28 µM; on Cytochrome P450 3A4 it was 59 µM. Besides, the inhibition in [12] was determined as 47%; in [4], 12%; in series [5], 77%.
The molecule `O=C(O)C1(c2ccc(-c3ccc(C4CCOCC4)cc3)c(F)c2)CC1` displayed an inhibition in series [5] of 52%. In series [7], the Clearance stood at 39 mL/h. The Ratio result in series [13] is on record as “Below LLOQ”.
